The compounds below were run on mAb-19F2 (assay: colloidal gold immunochromatographic assay). Conditions: GICA; abstract.
Assay type: binding, BALB/c mice
Summary of the method: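 Colloidal gold strips were striped with […]. Tea was soaked 30 min in 50 mL boiling water, adjusted to pH 6-7, and 100 µL applied. Spikes were 2.5, 5 and 10 mg/kg. LOD was read by eye as test-line disappearance, and LOQ as IC20.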

| SMILES | limit of quantitation (LOQ, IC20) [µg/mL] |
| --- | --- |
| CC(C)N1C(=O)N(c2ccccc2)CS/C1=N\C(C)(C)C [Buprofezin] | 0.0168 |

Same assay, conditions: T/C values, buprofezin standard in 0.01 M PBS

| SMILES | IC50 of the test strip [µg/mL] |
| --- | --- |
| CC(C)N1C(=O)N(c2ccccc2)CS/C1=N\C(C)(C)C [Buprofezin] | 0.2312 |

Same assay, conditions: complete disappearance of test line visible to the naked eye

| SMILES | detection limit (LOD) [ng/mL] |
| --- | --- |
| CC(C)N1C(=O)N(c2ccccc2)CS/C1=N\C(C)(C)C [Buprofezin] | 500 |

These compounds were tested on mAb-19F2 (assay: ic-ELISA). Conditions: mAb-19F2, relative to buprofezin = 100%.
Assay type: binding, BALB/c mice

| SMILES | Cross-reactivity [%] |
| --- | --- |
| CN/C(=N\[N+](=O)[O-])NCc1cnc(Cl)s1 [Clothianidin] | <0.18 |
| FC(F)(F)c1ccc(OCCCOc2c(Cl)cc(OCC=C(Cl)Cl)cc2Cl)nc1 [Pyrldalyl] | <0.18 |
| CCc1ccc(C(=O)NN(C(=O)c2cc(C)cc(C)c2)C(C)(C)C)cc1 [Tebufenozide] | <0.18 |
| O=C(NC(=O)c1ccccc1Cl)Nc1ccc(Cl)cc1 [Chlorbenzuron] | <0.18 |
| Cc1cc(C)cc(C(=O)N(NC(=O)c2ccc3c(c2C)CCCO3)C(C)(C)C)c1 [Chromafenozide] | <0.18 |
| N#CCNC(=O)c1cnccc1C(F)(F)F [Flonicamid] | <0.18 |
| O=[N+]([O-])/N=C1\NCCN1Cc1cnc(Cl)s1 [Imidaclothiz] | <0.18 |
| CC(C)N1C(=O)N(c2ccccc2)CS/C1=N\C(C)(C)C [Buprofezin] | 100 |
| Nc1nc(N)nc(NC2CC2)n1 [Cyromazine] | <0.18 |
| CCCOC1CC(C)C([N+](=O)[O-])=C2N(Cc3ccc(Cl)nc3)CCN21 (centres unmarked) [Paichongding(IPP)] | <0.18 |
| CN1COCN(Cc2cnc(Cl)s2)/C1=N\[N+](=O)[O-] [Thiamethoxam] | <0.18 |
| O=C(NC(=O)c1c(F)cccc1F)Nc1ccc(Cl)cc1 [Diflubenzuron] | <0.18 |
| O=C(NC(=O)c1c(F)cccc1F)Nc1cc(Cl)c(OC(F)(F)C(F)C(F)(F)F)cc1Cl (centres unmarked) [Lufenuron] | <0.18 |
| CC(C)(C)N(NC(=O)c1ccccc1)C(=O)c1ccccc1 [1,2-dibenzoyl-1-(t-butyl)hydrazine] | <0.18 |
| CCN(Cc1ccc(Cl)nc1)/C(=C/[N+](=O)[O-])NC [Nitenpyram] | <0.18 |
| CC(COc1ccc(Oc2ccccc2)cc1)Oc1ccccn1 (centres unmarked) [Pyriproxyfen] | <0.18 |
| N#CN=C1SCCN1Cc1ccc(Cl)nc1 [(E)-Thiacloprid] | <0.18 |
| C/C(=N\C#N)N(C)Cc1ccc(Cl)nc1 [Acetamiprid] | <0.18 |
| CCCC/C=N/N(Cc1ccc(Cl)nc1)/C(N)=N/[N+](=O)[O-] [Guadipyr] | <0.18 |
| CN/C(=N/CC1CCOC1)N[N+](=O)[O-] (centres unmarked) [Dinotefuran] | <0.18 |
| O=C(NC(=O)c1c(F)cccc1F)Nc1cc(Cl)c(Oc2ncc(C(F)(F)F)cc2Cl)c(Cl)c1 [Chlorfluazuron] | <0.18 |
| CCOC(=O)NCCOc1ccc(Oc2ccccc2)cc1 [Fenoxycarb] | <0.18 |
| O=C1C=C(N(Cc2ccc(Cl)nc2)CC(F)F)CO1 [Flupyradifurone] | <0.18 |
| O=C(NC(=O)c1c(F)cccc1F)Nc1cc(Cl)c(OC(F)(F)C(F)F)c(Cl)c1 [Hexaflumuron] | <0.18 |
| CC(c1ccc(C(F)(F)F)nc1)S(C)(=O)=NC#N (centres unmarked) [Sulfoxaflor] | <0.18 |
| O=C(NC(=O)c1ccccc1Cl)Nc1ccc(OC(F)(F)F)cc1 [Triflumuron] | <0.18 |

— PMC10807744 (Journal of agricultural and food chemistry, 2023)
